Measurements reported in ChEMBL document CHEMBL1145335, “Nonpeptide inhibitors of measles virus entry” (J Med Chem, 2006).
Active and inactive are the calls of the source. No cut-off for these calls is given here.

How the values were obtained:
Measles morbillivirus [1] = experiment: Antiviral activity against wild type Measles virus Edmonston in Vero-CD150w cells upto 100 uM by cytopathicity assay; type: functional, organism-based
Method in brief: (§1)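 Cells infected with MV Edmonston at MOI 0.2 pfu/cell in the presence of 2-fold compound dilutions, starting at 75–300 µM and ending at 0.3–1.2 µM. Two to four replicates per concentration; DMSO ≤0.1% with matched DMSO controls. Virus-induced cytopathicity was read at 96 h post-infection by nonradioactive proliferation assay. IC50 was taken from dose-response curves of replicate averages.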

Vero [2] = experiment: Cytotoxicity against Vero-CD150w cells; type: functional; settings: Chlorocebus sabaeus
Method in brief: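 Uninfected cells were exposed to 2-fold compound dilutions from 600 µM down to 2.3 µM for 36 to 40 h. Remaining proliferation was then measured over 1 h by nonradioactive proliferation assay. CC50 comes from two independent replicates.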

Measles morbillivirus [3] = experiment: Antiviral activity against wild type Measles virus Edmonston in Vero-CD150w cells by cytopathicity assay; type: functional, organism-based; method in brief: as §1
Vero [4] = experiment: Selectivity index, CC50 for Vero-CD150w cells/IC50 for Measles virus Edmonston; type: functional
Method in brief: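 Ratio of CC50 to IC50. CC50: 2-fold dilutions from 600 µM, 36–40 h exposure, proliferation read-out, two independent replicates. IC50: suppression of cytopathicity at MOI 0.2 pfu/cell, 96 h, proliferation read-out, from dose-response curves of replicate averages.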

Measles morbillivirus [5] = experiment: Antiviral activity against Measles virus variant in Vero-CD150w cells by cytopathicity assay; type: functional, organism-based
Method in brief: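 MV variant carrying an F-protein point mutation at position 462. Cells infected at MOI 0.2 pfu/cell with 2-fold compound dilutions starting at 75–300 µM, in 2–4 replicates, with DMSO at most 0.1% and DMSO-matched controls. Cytopathicity quantified at 96 h post-infection by a nonradioactive proliferation assay. IC50 taken from dose-response curves of replicate averages.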

Measles morbillivirus [6] = experiment: Antiviral activity against wild type Measles virus Edmonston in Vero-CD150w cells at >75 uM by cytopathicity assay; type: functional, organism-based; method in brief: as §1
[7] = Measles morbillivirus, Edmonston, Vero-CD150w, read-out: IC50

| SMILES | Activity (Measles morbillivirus [1]) | CC50 (Vero [2]) | IC50 (Measles morbillivirus [3]; [7]) | Selectivity index (Vero [4]) | IC50 (Measles morbillivirus [5]) | Activity (Measles morbillivirus [6]) | IC50 (Measles morbillivirus [3]; vero-cd150w) |
| --- | --- | --- | --- | --- | --- | --- | --- |
| Nc1cc(CO)cc(NC(=O)Cc2ccccc2)c1 | inactive |  |  |  |  |  |  |
| O=C(Cc1ccccc1)Nc1ccc(F)c([N+](=O)[O-])c1 |  | 450 µM | > 100 µM | <5 |  |  |  |
| O=C(Cc1ccccc1)Nc1cccc([N+](=O)[O-])c1 |  | > 600 µM | 8.5 µM | >71 |  |  |  |
| Nc1cccc(NC(=O)Cc2ccccc2)c1 |  | > 600 µM | 19 µM | >32 | > 150 µM |  |  |
| NC(=O)c1ccc(O)c(NC(=O)Cc2ccccc2)c1 |  | > 600 µM | 127 µM | >5 |  |  |  |
| O=C(Cc1ccccc1)Nc1ccccc1C(=O)O |  | > 600 µM | 60 µM | >10 |  |  |  |
| O=[N+]([O-])c1ccc(O)c(NS(=O)(=O)Cc2ccccc2)c1 |  |  | > 300 µM |  |  |  |  |
| Nc1ccc(NC(=O)Cc2ccccc2)c(O)c1 |  | > 600 µM | 75 µM | >8 |  |  |  |
| Nc1cc(N)cc(NC(=O)Cc2ccccc2)c1 |  |  | > 100 µM |  |  |  |  |
| O=C(Cc1ccccc1)Nc1cc([N+](=O)[O-])cc([N+](=O)[O-])c1 |  | > 600 µM | 30 µM | >20 | > 150 µM |  |  |
| O=C(Cc1ccccc1)Nc1cc(NO)cc([N+](=O)[O-])c1 |  | 325 µM | 6 µM | 54 | > 75 µM |  |  |
| O=C(Cc1ccccc1)Nc1cc([N+](=O)[O-])ccc1OC(=O)Cc1ccccc1 |  | 75 µM | 68 µM | 1 |  |  |  |
| O=C(Cc1ccccc1I)Nc1cccc([N+](=O)[O-])c1 |  |  | > 300 µM |  |  |  |  |
| O=C(Cc1ccccc1)Nc1ccccc1O |  | 525 µM | 13 µM | 40 | > 150 µM |  |  |
| O=C(Cc1ccccc1)Nc1cc(CO)cc([N+](=O)[O-])c1 |  | > 600 µM | 6 µM | >100 | > 150 µM |  |  |
| O=C(Cc1ccccc1)Nc1cc(C(F)(F)F)ccc1O |  | > 600 µM | > 100 µM |  |  |  |  |
| COc1cccc(CC(=O)Nc2cc([N+](=O)[O-])ccc2O)c1 |  | > 600 µM | > 100 µM |  |  |  |  |
| Nc1ccc2oc(Cc3ccccc3)nc2c1 |  | > 600 µM | 55 µM | >10 | > 150 µM |  |  |
| O=C(Cc1ccc(I)cc1)Nc1cccc([N+](=O)[O-])c1 |  |  | > 75 µM |  |  |  |  |
| O=C(Cc1ccccc1)Nc1cc(C(=O)O)cc([N+](=O)[O-])c1 |  | > 600 µM | 5 µM | >120 | > 150 µM |  |  |
| O=C(Cc1ccccc1)Nc1ccc([N+](=O)[O-])cc1 |  | 550 µM | 16 µM | 34 |  |  |  |
| O=C(Cc1ccccc1)Nc1cc([N+](=O)[O-])ccc1O |  | 450 µM | 47 µM | 10 |  |  |  |
| O=C(Cc1ccccc1)Nc1ccc(O)c([N+](=O)[O-])c1 |  | > 600 µM | 63 µM | >10 |  |  |  |
| NC(=O)c1ccc([N+](=O)[O-])cc1NC(=O)Cc1ccccc1 |  | 325 µM | 3 µM | 108 | > 150 µM |  |  |

| SMILES | Activity (Measles morbillivirus [1]) | CC50 (Vero [2]) | IC50 (Measles morbillivirus [3]; [7]) | Selectivity index (Vero [4]) | IC50 (Measles morbillivirus [5]) | Activity (Measles morbillivirus [6]) | IC50 (Measles morbillivirus [3]; vero-cd150w) |
| --- | --- | --- | --- | --- | --- | --- | --- |
| O=C(Cc1ccccc1F)Nc1cccc([N+](=O)[O-])c1 |  |  |  |  |  | inactive |  |
| O=C(Cc1ccccn1)Nc1cccc([N+](=O)[O-])c1 |  |  | > 75 µM |  |  |  |  |
| Nc1cc(NC(=O)Cc2ccccc2)cc([N+](=O)[O-])c1 |  | > 600 µM | 11 µM | >55 | > 150 µM |  |  |
| O=C(COc1ccccc1)Nc1cc([N+](=O)[O-])ccc1O |  | 600 µM | > 100 µM | <6 |  |  |  |
| Nc1ccc(NC(=O)Cc2ccccc2)cc1 |  | > 600 µM | 135 µM | >4 |  |  |  |
| NC(=O)c1cc(N)cc(NC(=O)Cc2ccccc2)c1 |  | > 600 µM | 18 µM | >33 |  |  |  |
| O=C(COc1ccccc1)Nc1ccc([N+](=O)[O-])cc1O |  | > 600 µM | > 100 µM |  |  |  |  |
| O=C(Cc1cccc(I)c1)Nc1cccc([N+](=O)[O-])c1 |  |  | > 300 µM |  |  |  |  |
| NC(=O)c1cc(NC(=O)Cc2ccccc2)cc([N+](=O)[O-])c1 |  | 170 µM | 3.7 µM | 46 | > 75 µM |  |  |
| Nc1cc(C(=O)NCc2ccccc2)cc([N+](=O)[O-])c1 |  |  | 23 µM |  |  |  |  |
| COc1ccc(CC(=O)Nc2cc([N+](=O)[O-])ccc2O)cc1 |  | 600 µM | > 100 µM | <6 |  |  |  |
| O=C(Cc1ccncc1)Nc1cccc([N+](=O)[O-])c1 |  |  | > 75 µM |  |  |  |  |
| O=C(Cc1ccccc1)Nc1ccc(F)cn1 |  | > 600 µM | 109 µM | >6 |  |  |  |
| COC(=O)c1cc(NC(=O)Cc2ccccc2)cc([N+](=O)[O-])c1 |  | 440 µM | 4 µM | 110 | > 150 µM |  |  |
| O=C(Cc1ccc(F)cc1)Nc1cccc([N+](=O)[O-])c1 |  |  | 9 µM |  |  |  |  |
| O=C(Cc1ccccc1)Nc1cccc(O)c1 |  | > 600 µM | 25 µM | >24 |  |  |  |
| Nc1cc(NC(=O)Cc2ccccc2)cc(C(=O)O)c1 |  | > 600 µM | 55 µM | >11 |  |  |  |
| Nc1ccc(CO)c(NC(=O)Cc2ccccc2)c1 | inactive |  |  |  |  |  |  |
| Nc1ccc(NC(=O)COc2ccccc2)c(O)c1 |  |  |  |  |  |  | Not Active |
| O=C(Cc1cccnc1)Nc1cccc([N+](=O)[O-])c1 |  |  | > 75 µM |  |  |  |  |
| O=C(Cc1ccccc1)Nc1ccccc1[N+](=O)[O-] |  | > 600 µM | > 100 µM |  |  |  |  |
| COC(=O)c1ccc(O)c(NC(=O)Cc2ccccc2)c1 |  | > 600 µM | 66 µM | >9 |  |  |  |
| O=C(Cc1cccc(F)c1)Nc1cccc([N+](=O)[O-])c1 |  |  | 47 µM |  |  |  |  |
| N#Cc1cccc(NC(=O)Cc2ccccc2)c1 |  | > 600 µM | 6.5 µM | >92 | > 150 µM |  |  |
